MIC and inhibition data for 8 compounds are collected here from ChEMBL document CHEMBL4765291, “Design, synthesis and biological evaluation of novel 3,4-dihydro-2(1H)-quinolinone derivatives as potential chitin synthase inhibitors and antifungal agents” (Eur J Med Chem, 2020).

In brackets after ≈: the same amount, converted by molar mass.

Test [1] concerns Cryptococcus neoformans. Briefly: Antifungal activity against Cryptococcus neoformans ATCC 32719 incubated for 48 hrs by two-fold broth dilution analysis. Format: functional. The method in brief:
(§1)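 Stock solutions in DMSO, diluted to 0.25–512 µg/mL; two-fold serial broth dilution in 96-well plates. Fungi grown on modified Sabouraud chloramphenicol agar (1% peptone, 2% glucose, […]). Incubated 48 h at 37 °C, then MIC (µg/mL) recorded. Fluconazole and polyoxin B as positive controls; each group tested in triplicate.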

The test system of test [2] is Candida albicans. The test can be described thus: Antifungal activity against Candida albicans ATCC 76615 incubated for 48 hrs by two-fold broth dilution analysis. In kind it is functional. The method in brief:
as §1

Test [3] relates to Aspergillus flavus. The test can be described thus: Antifungal activity against Aspergillus flavus ATCC 16870 incubated for 48 hrs by two-fold broth dilution analysis. In kind it is functional. In a few lines:
as §1

Test [4] relates to Staphylococcus aureus. Briefly: Antibacterial activity against Staphylococcus aureus ATCC 25923. Format: functional. In a few lines:
(§2)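 Two-fold serial broth dilution in 96-well plates following National Committee standards; compounds tested at different concentrations. Medium: beef extract peptone (1% peptone, 0.3% beef extract, 0.5% NaCl). Incubation 18–24 h. MIC recorded; streptomycin and norfloxacin as control drugs; each group tested in triplicate.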

The subject of test [5] is Bacillus subtilis. Briefly: Antibacterial activity against Bacillus subtilis ATCC 6633. Format: functional. The method in brief:
as §2

Test [6] deals with Pseudomonas aeruginosa. The test can be described thus: Antibacterial activity against Pseudomonas aeruginosa ATCC 9027. Format: functional. The method in brief: as §2
Test [7] relates to Candida tropicalis. The test can be described thus: Inhibition of Candida tropicalis ATCC 750 chitin synthase at 300 ug/ml using UDP-GlcNAc as substrate relative to control. Particulars: dose 300.0 µg/ml. The method in brief: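 Chitin synthase prepared from C. tropicalis ATCC 750 by low- and high-speed centrifugation. DMSO stocks (10 mg/mL) diluted in 50 mM Tris-HCl pH 7.5; test concentrations 300–9.375 µg/mL. Chitin synthesized in WGA-coated wells, bound with WGA-HRP, washed, developed with TMB/H2O2, stopped with 2 M H2SO4, OD read. Duplicate; polyoxin B positive control.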

Test [8] concerns Aspergillus fumigatus. Briefly: Antifungal activity against Aspergillus fumigatus GIMCC 3.19 incubated for 48 hrs by two-fold broth dilution analysis. Format: functional. The method in brief: as §1
For test [9], the system named is Escherichia coli. Briefly: Antibacterial activity against Escherichia coli JM 109.
In test [10] the test system is Candida albicans. The test can be described thus: Antifungal activity against Candida albicans ATCC 90023 incubated for 48 hrs by two-fold broth dilution analysis. Format: functional. In a few lines: as §1
The subject of test [11] is Proteus vulgaris. Briefly: Antibacterial activity against Bacillus proteus ATCC 8427. Format: functional. The method in brief:
as §2

In test [12] the test system is Staphylococcus aureus. The test can be described thus: Antibacterial activity against methicillin-resistant Staphylococcus aureus N. 315. Format: functional. The method in brief:
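Two-fold serial broth dilution in 96-well plates per national clinical standard; beef extract peptone medium (1% peptone, 0.3% beef extract, 0.5% NaCl, […]). Compounds from DMSO stock diluted to test concentrations; incubation 18–24 h. MIC recorded; each group tested independently in triplicate.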

On to `O=C(/C=C/C(=O)NC1Cc2ccccc2NC1=O)Nc1cccc(Br)c1` (configuration not stated), for which the minimal inhibitory concentration (MIC) in test [1] worked out at 32 µg/mL (≈ 77.2 µM); in test [2], 2 µg/mL (≈ 4.83 µM); in test [3], 4 µg/mL (≈ 9.66 µM); in test [4] it was 128 µg/mL (≈ 309 µM); in test [5], 256 µg/mL (≈ 618 µM); in test [6], 256 µg/mL (≈ 618 µM). Besides, the MIC worked out at 4 µg/mL (≈ 9.66 µM) in test [8]; 256 µg/mL (≈ 618 µM) in test [9]; 1 µg/mL (≈ 2.41 µM) in test [10]; 256 µg/mL (≈ 618 µM) in test [11]; 512 µg/mL (≈ 1240 µM) in test [12]. Further, the inhibition in [7] amounted to 45.2%.

As for `O=C(/C=C/C(=O)NC1Cc2ccccc2NC1=O)Nc1ccccc1` (configuration not stated), the MIC in test [1] came out at 4 µg/mL (≈ 11.9 µM); in test [2], 4 µg/mL (≈ 11.9 µM); in [3], 4 µg/mL (≈ 11.9 µM); in test [4], 256 µg/mL (≈ 763 µM); in [5], 256 µg/mL (≈ 763 µM); in [6], 256 µg/mL (≈ 763 µM). The MIC in test [8] was 4 µg/mL (≈ 11.9 µM); in [9], 512 µg/mL (≈ 1530 µM); in [10], 2 µg/mL (≈ 5.96 µM); in [11], 256 µg/mL (≈ 763 µM); in test [12], 256 µg/mL (≈ 763 µM). Moreover, the inhibition in test [7] came to 35.7%.

Consider `O=C(/C=C/C(=O)NC1Cc2ccccc2NC1=O)Nc1cccc2ccccc12` (configuration not stated), for which the MIC is 4 µg/mL (≈ 10.4 µM) in test [1]; 2 µg/mL (≈ 5.19 µM) in test [2]; 8 µg/mL (≈ 20.8 µM) in test [3]; 256 µg/mL (≈ 664 µM) in [4]; 256 µg/mL (≈ 664 µM) in test [5]; 256 µg/mL (≈ 664 µM) in test [6]. For the same compound, the MIC in test [8] worked out at 4 µg/mL (≈ 10.4 µM); in test [9], 512 µg/mL (≈ 1330 µM); in test [10], 2 µg/mL (≈ 5.19 µM); in test [11], 256 µg/mL (≈ 664 µM); in [12], 256 µg/mL (≈ 664 µM). Also, in test [7], the inhibition worked out at 27.8%.

For the compound `CN[C@@H]1[C@H](O[C@H]2[C@H](O[C@H]3[C@H](O)[C@@H](O)[C@H](N=C(N)N)[C@@H](O)[C@@H]3N=C(N)N)O[C@@H](C)[C@]2(O)C=O)O[C@@H](CO)[C@H](O)[C@H]1O` [STREPTOMYCIN], the MIC was determined as 32 µg/mL (≈ 55 µM) in test [4]; 8 µg/mL (≈ 13.8 µM) in [5]; 8 µg/mL (≈ 13.8 µM) in test [6]; 32 µg/mL (≈ 55 µM) in [9]; 16 µg/mL (≈ 27.5 µM) in test [11]; 16 µg/mL (≈ 27.5 µM) in test [12].

Turning to `CCn1cc(C(=O)O)c(=O)c2cc(F)c(N3CCNCC3)cc21` [NORFLOXACIN], the MIC in test [4] turned out to be 2 µg/mL (≈ 6.26 µM); in test [5], 4 µg/mL (≈ 12.5 µM); in test [6], 8 µg/mL (≈ 25.1 µM); in test [9], 8 µg/mL (≈ 25.1 µM); in [11] it was 2 µg/mL (≈ 6.26 µM); in test [12], 4 µg/mL (≈ 12.5 µM).

In the case of `O=C(/C=C/C(=O)NC1Cc2ccccc2NC1=O)Nc1ccc(Cl)cc1` (configuration not stated), the MIC stood at 4 µg/mL (≈ 10.8 µM) in [1]; 4 µg/mL (≈ 10.8 µM) in [2]; 4 µg/mL (≈ 10.8 µM) in [3]; 128 µg/mL (≈ 346 µM) in test [4]; 256 µg/mL (≈ 692 µM) in test [5]; 512 µg/mL (≈ 1380 µM) in test [6]. Further, the MIC in test [8] is 8 µg/mL (≈ 21.6 µM); in [9], 256 µg/mL (≈ 692 µM); in test [10], 2 µg/mL (≈ 5.41 µM); in [11], 512 µg/mL (≈ 1380 µM); in test [12] it was 512 µg/mL (≈ 1380 µM). In [7], this compound displayed an inhibition of 50.5%.

As for `O=C(/C=C/C(=O)NC1Cc2ccccc2NC1=O)Nc1cccc([N+](=O)[O-])c1` (configuration not stated), the MIC in test [1] came out at 4 µg/mL (≈ 10.5 µM); in test [2], 4 µg/mL (≈ 10.5 µM); in test [3], 4 µg/mL (≈ 10.5 µM); in test [4], 128 µg/mL (≈ 337 µM); in [5] it was 256 µg/mL (≈ 673 µM); in [6], 512 µg/mL (≈ 1350 µM). For the same compound, the MIC in [8] was found to be 8 µg/mL (≈ 21 µM); in test [9], 128 µg/mL (≈ 337 µM); in test [10], 2 µg/mL (≈ 5.26 µM); in test [11], 256 µg/mL (≈ 673 µM); in [12] it was 256 µg/mL (≈ 673 µM). The inhibition in [7] was 49.3%.

Take `OC(Cn1cncn1)(Cn1cncn1)c1ccc(F)cc1F` [FLUCONAZOLE]: the MIC in test [1] stood at 2 µg/mL (≈ 6.53 µM); in test [2], 1 µg/mL (≈ 3.27 µM); in test [3], 2 µg/mL (≈ 6.53 µM); in test [8], 2 µg/mL (≈ 6.53 µM); in [10] it was 1 µg/mL (≈ 3.27 µM).
